Screening results deposited in PubChem by several laboratories.
Sampled rows, rich in hits. Any-hit rate of the full collection: about 4%.
FAS-TE inh: FAS thioesterase (human) inhibition; P49327; recombinant FAS-TE, OMFH fluorogenic substrate, fluorescence endpoint; inhibition, % at 15 µM; 0.67% of 360,000 active; AID 602261;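 active means compounds whose normalised, plate-corrected inhibition of enzyme fluorescence in the single-dose primary screen is 50% or more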;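 further: 0% = DMSO with enzyme and 100% = substrate without enzyme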
Target sequence (P49327 whole entry, looked up): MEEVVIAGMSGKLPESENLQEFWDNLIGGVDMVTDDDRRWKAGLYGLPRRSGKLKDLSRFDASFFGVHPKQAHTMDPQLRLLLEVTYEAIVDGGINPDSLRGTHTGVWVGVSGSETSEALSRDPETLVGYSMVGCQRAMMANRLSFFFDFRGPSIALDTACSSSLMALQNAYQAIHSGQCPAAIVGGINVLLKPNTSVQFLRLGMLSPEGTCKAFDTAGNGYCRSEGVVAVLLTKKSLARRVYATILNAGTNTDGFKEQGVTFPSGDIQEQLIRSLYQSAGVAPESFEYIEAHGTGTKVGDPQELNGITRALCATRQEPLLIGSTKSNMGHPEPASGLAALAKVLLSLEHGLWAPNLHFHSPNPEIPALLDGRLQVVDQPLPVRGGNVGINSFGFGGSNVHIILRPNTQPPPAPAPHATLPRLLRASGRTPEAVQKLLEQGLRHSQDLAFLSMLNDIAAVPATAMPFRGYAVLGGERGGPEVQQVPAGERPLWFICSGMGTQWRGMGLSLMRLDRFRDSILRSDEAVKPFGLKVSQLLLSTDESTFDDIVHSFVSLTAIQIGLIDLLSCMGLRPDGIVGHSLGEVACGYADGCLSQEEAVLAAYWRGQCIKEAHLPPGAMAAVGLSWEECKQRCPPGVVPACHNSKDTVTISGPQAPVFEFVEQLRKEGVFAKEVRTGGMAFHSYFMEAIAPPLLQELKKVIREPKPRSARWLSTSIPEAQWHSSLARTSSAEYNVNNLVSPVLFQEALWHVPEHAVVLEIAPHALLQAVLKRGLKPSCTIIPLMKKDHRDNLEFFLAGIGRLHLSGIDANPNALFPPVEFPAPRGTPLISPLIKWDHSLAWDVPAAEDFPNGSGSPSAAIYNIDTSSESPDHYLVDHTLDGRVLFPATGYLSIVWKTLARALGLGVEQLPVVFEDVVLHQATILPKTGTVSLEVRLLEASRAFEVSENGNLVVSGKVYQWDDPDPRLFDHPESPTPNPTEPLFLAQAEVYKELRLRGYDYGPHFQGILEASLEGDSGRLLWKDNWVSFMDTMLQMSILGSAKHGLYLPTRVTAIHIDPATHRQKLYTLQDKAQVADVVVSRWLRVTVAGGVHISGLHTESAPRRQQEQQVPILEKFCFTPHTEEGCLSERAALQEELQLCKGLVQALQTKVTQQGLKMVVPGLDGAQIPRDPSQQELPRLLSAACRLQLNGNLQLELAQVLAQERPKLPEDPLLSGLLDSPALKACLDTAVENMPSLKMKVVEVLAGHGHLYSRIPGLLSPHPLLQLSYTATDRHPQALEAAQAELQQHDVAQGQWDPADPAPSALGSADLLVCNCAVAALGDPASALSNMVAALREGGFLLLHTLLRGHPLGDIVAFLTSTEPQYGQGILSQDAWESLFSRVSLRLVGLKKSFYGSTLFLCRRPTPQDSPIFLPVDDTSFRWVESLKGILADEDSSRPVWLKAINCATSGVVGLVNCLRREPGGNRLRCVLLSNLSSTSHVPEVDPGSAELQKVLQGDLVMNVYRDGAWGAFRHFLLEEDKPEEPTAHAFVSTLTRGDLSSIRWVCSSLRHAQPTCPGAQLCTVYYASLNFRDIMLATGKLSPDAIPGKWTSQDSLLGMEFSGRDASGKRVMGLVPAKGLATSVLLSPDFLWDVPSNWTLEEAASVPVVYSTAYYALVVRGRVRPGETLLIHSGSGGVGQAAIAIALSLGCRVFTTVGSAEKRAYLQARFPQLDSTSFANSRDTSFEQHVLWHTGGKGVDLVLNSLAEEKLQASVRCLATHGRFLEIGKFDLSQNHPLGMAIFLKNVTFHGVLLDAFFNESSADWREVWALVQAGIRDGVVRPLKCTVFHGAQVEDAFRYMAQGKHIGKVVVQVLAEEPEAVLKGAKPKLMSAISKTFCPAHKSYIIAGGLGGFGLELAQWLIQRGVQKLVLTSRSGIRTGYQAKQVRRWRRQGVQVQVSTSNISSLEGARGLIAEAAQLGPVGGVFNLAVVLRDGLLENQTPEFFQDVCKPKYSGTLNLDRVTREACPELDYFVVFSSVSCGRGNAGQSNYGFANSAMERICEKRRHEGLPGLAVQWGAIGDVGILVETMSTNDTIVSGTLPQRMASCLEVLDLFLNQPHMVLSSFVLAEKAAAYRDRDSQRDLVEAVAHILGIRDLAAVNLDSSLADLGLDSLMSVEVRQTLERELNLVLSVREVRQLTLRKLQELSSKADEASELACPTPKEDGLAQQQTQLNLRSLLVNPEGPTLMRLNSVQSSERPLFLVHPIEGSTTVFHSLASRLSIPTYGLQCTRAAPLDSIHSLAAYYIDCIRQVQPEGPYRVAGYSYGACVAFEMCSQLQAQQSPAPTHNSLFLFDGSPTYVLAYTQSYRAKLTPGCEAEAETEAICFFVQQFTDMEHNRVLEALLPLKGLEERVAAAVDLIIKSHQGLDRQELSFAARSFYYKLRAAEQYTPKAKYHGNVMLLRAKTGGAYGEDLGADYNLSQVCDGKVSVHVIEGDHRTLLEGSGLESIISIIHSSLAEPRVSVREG
SENP1 FRET inh: inhibitors of human SENP1 SUMO protease catalytic domain; Q9P0U3; recombinant SENP1 catalytic domain, CyPet-SUMO1-YPet FRET cleavage; inhibition, % at 10 µM; 0.21% of 360,000 active;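 active means inhibition at least 30% at 10 µM, raw YFP signal under a set limit, fluorescence ratio 0.5 to 1.5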;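 further: 0% = enzyme with DMSO and 100% = no enzyme wells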
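system = hSENP1 catalytic domain, recombinant | reagent = SFCypet-SUMO1-SFYpet substrate at 25 nM | doses = one dose per compound, 10 µM, 0.5% DMSO | incubation = enzyme reaction for 50 min at room temperature, dark | measured by = FRET, CFP and YFP emission | controls = no-enzyme low, enzyme-DMSO high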
iPSC survival up: hiPSC single-cell survival enhancement. AID 602274. ATPlite luminescence; 100% = ROCK inhibitor wells, 0% = DMSO. survival enhancement, % at 20 µM. 0.044% of 360,000 active; in the data active means survival enhancement above about 18%;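 further: cells exposed to compounds for 16 hours before the ATP read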
H9c2 protect: protects H9c2 cardiomyocytes from peroxide injury; H2O2 injury protection, ATPLite, 2 h; protection from H2O2 cell death, % at 20 µM; 0.63% of 360,000 active; AID 588492;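 active means compounds giving at least 50% protection of heart cells from peroxide-induced death in the single-dose screen, raw or plate-pattern-corrected value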;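 further: 0% = DMSO wells with peroxide and 100% = DMSO wells without peroxide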
GRIN3A LBD mod: modulates the human NR3A ligand-binding domain. Tm shift relative to glycine control, % at 25 µM. 2.5% of 340,000 active. AID 1259313. NR3A LBD differential scanning fluorimetry, Tm shift; 0% = protein alone, 100% = glycine-bound protein;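 active means melting temperature shift of at least 10% of the positive control shift, at one fixed dose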
Arr AP2 block: blocks beta-arrestin peptide binding to AP2 adaptin; FITC-arrestin peptide / GST-AP2 beads, flow cytometry; AP2 beta2 appendage carries R879A mutation; inhibition, % at 10 µM; 0.31% of 340,000 active; AID 504490;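 active means inhibition above a set limit, near 3 SD of compounds lacking own fluorescence, cut at about 54% in these data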;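 further: plate controls were DMSO wells for no effect and 5 µM unlabelled arrestin peptide for full effect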
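Measured by: flow cytometry, FL1 (488/535 nm); Material: AP2 appendage R879A on GSH beads; Evaluation: percent response; Timing: pre-incubation 12 min, peptide binding 1 h, room temperature; Also added: 50 nM FITC-arrestin peptide; Medium: PBS with 0.05% Tween 20 and 0.1% BSA.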
Active calls of the source: *; nt = no result shown.

SMILES	FAS-TE inh	SENP1 FRET inh	iPSC survival up	H9c2 protect	GRIN3A LBD mod	Arr AP2 block
NC(CCc1ccccc1)c1csc(Nc2cnccn2)n1 (configuration not stated)	2.4	-0.2	-0.2	8.1	nt	nt
C=Cc1cccc(NC(=O)c2ccc(NC(=O)c3ccco3)cc2)c1	11.1	2.6	-0.5	23.7	31.1*	-0.9
COc1ccccc1Cc1noc(COc2cccc(C)c2C)n1	15.5	2.5	-2.2	-12.3	22.5*	4.0
O=C(CCC(=O)OCC(=O)c1ccc(Br)cc1)NC1CCCCC1	0.4	1.6	0.6	-0.6	10.2*	3.1
O=C(NCc1ccccc1)C1Cc2c(-c3ccc(Cl)cc3)ccnc2O1 (configuration not stated)	14.8	0.5	1.4	-7.1	nt	nt
COc1ccc2c(CC(=O)OCC(=O)c3ccc(F)cc3)coc2c1	-4.2	-4.3	-0.8	-11.2	18.9*	5.1
CCc1ccc2oc(C(=O)NCCc3ccc(S(N)(=O)=O)cc3)cc(=O)c2c1	-5.2	6.2	-0.6	-3.1	14.9*	-0.5
COC(=O)C1=C(C)NC(C)=C(C(=O)OC)C1C(=O)OCC(=O)NC1CCCCC1C (configuration not stated)	-0.6	-7.1	-0.8	1.5	nt	nt
COc1cc(NC(=O)COc2ccc(Cl)cc2)ccc1-c1cc2ccccc2oc1=O	22.6	-35.3	2.6	-7.0	10.2*	-0.1
COc1ccc(-c2cc(C(=O)NCC3CCCCC3)[nH]n2)c(C)c1	5.1	-1.1	3.6	-11.2	nt	nt
COc1cc(NC(=O)COC(=O)/C=C/c2ccc(Cl)cc2Cl)cc(OC)c1	14.4	2.3	-2.7	-7.4	14.1*	1.4
COC(=O)c1cc2ccc(OC)cc2c2cc(OC)c(OC)cc12	14.6	1.2	-3.0	55.1*	-10.9	-2.9
O=C(Nc1ccc2[nH]c(=S)sc2c1)Nc1ccccc1F	1.9	-20.0	-0.7	0.9	28.7*	6.8
O=C(CCc1nc2ccccc2c(=O)[nH]1)OCc1nnc(-c2ccccc2)o1	-1.8	-6.3	-1.1	74.6*	-0.5	-9.3
O=C(/C=C/c1cc([N+](=O)[O-])ccc1OC(F)F)Nc1cccc(OC(F)F)c1	18.7	0.7	0.4	-2.1	13.2*	7.9
COc1ccc(/C=C2/CCc3ccccc3C2=O)cc1OC	-1.1	-13.6	-1.7	-2.3	10.1*	-5.0
CCOC(=O)c1ccc(NC(=O)c2nc(S(=O)(=O)Cc3ccccc3)ncc2Cl)cc1	48.2	1.9	20.5*	-22.0	-10.2	26.7
Cc1ccc(/C=N/NC(=O)CNC(=O)COc2ccccc2)cc1	-11.3	2.2	-0.2	0.6	1.3	-7.8
NC(=O)c1[nH]cnc1N=NN(CCO)Cc1ccccc1	-4.7	1.2	1.3	1.8	nt	nt
COc1ccc(/C=N/NC(=O)c2cccc([N+](=O)[O-])c2)c2ccccc12	5.0	2.7	-0.1	6.6	33.7*	-28.8
CN1CCc2c(sc(N)c2C(=O)c2ccc(Cl)cc2)C1	-14.8	-59.9	0.1	-4.7	-0.3	-17.0
COc1ccc(Cl)cc1NC(=O)COC(=O)C1CC1	-6.4	0.8	-1.7	4.9	0.3	-3.2
O=C(Nc1ccc(Cl)c(Cl)c1)O/N=C/c1ccncc1	8.5	2.2	3.8	-25.9	29.1*	3.1
COc1cc(C(=O)NNC(=O)c2ccc3ccccc3n2)cc(OC)c1OC	-6.0	-0.8	-0.3	60.6*	-3.6	14.7
CCCCNC(=S)N(C)/N=C/c1c(C)[nH]c2ccccc12	-2.4	8.5	0.2	-20.3	12.2*	-1.5
SMILES	FAS-TE inh	SENP1 FRET inh	iPSC survival up	H9c2 protect	GRIN3A LBD mod	Arr AP2 block
O=C(CSCc1ccc(Cl)cc1)N/N=C/c1ccc(OCC(=O)Nc2ccccc2)cc1	22.8	-0.3	-1.3	-19.6	10.5*	6.9
CCOC(=O)CSc1nnc(NC(=O)c2cc([N+](=O)[O-])cc([N+](=O)[O-])c2)s1	44.3	3.5	0.4	-3.9	4.8	-3.5
COc1ccc(CCNC(=O)c2cc(-c3ccccc3O)n[nH]2)cc1OC	-4.7	2.6	-2.9	6.6	-6.5	4.1
CCCCn1nnnc1C(c1cc2ccccc2o1)N(C)Cc1ccccc1 (configuration not stated)	24.9	-3.4	-1.0	nt	nt	nt
CC(=O)NCCNc1nc2cc(-c3cccc(Cl)c3)sc2c(=O)n1C	-4.6	1.9	0.0	24.5	nt	nt
Oc1ccccc1C=NN=Cc1ccccc1Cl	19.6	1.5	6.3	-15.3	12.6*	15.7
O=C(NCCOC(=O)c1ccc([N+](=O)[O-])cc1)c1cccnc1	1.7	0.8	-1.4	-2.4	0.0	8.0
CO[C@@H]1CN(C)C(=O)c2cc(NC(=O)Nc3cc(F)ccc3F)ccc2OC[C@H](C)N(C(=O)c2cnccn2)C[C@@H]1C	nt	1.6	nt	nt	nt	nt
COc1cc2c(cc1NC(=O)CN1CCN(S(=O)(=O)c3ccc(C)cc3)CC1)oc1ccccc12	23.4	0.8	-0.4	2.1	1.6	8.9
COc1ccccc1-c1csc(C(O)c2ccc(F)c(F)c2)n1 (configuration not stated)	15.6	-0.6	0.4	-10.1	nt	nt
O=C1NC[C@H](CCCCN2C[C@H](Cc3ccc(O)cc3)N(CCc3ccc(O)cc3)C(=O)C2=O)N(CC2CCCCC2)C1=O	-2.8	1.4	0.0	nt	nt	nt
Nc1cccc2c(O)cccc12	-4.9	-8.0	0.2	-11.5	-0.5	23.2
O=C(Nc1ccccc1)Nc1cccc(Cl)c1	13.1	2.5	-1.9	-11.3	29.1*	8.0
COc1cccc(C(C(=O)NC2CCCC2)N2CCN(c3ncccc3C#N)CC2)c1OC (configuration not stated)	nt	3.1	nt	nt	nt	nt
Nc1c(Cl)cc(-c2csc(N3CCCC3c3nc4cc(Cl)c(N5CCCCC5)cc4n3CCCO)n2)cc1Cl (configuration not stated)	22.6	1.4	-2.6	2.1	-13.6	-2.6
